These results are taken from ChEMBL document CHEMBL1255372 (2008).

In brackets after ≈: the same amount, converted by molar mass.

What all share (assay type): functional
Assay [1] concerns Escherichia coli. The assay is described as follows: Antibacterial activity against Escherichia coli J53 by Etest method.
Assay [2] has as its system Klebsiella pneumoniae. The assay is described as follows: Antibacterial activity against Klebsiella pneumoniae isolate VA375 with blaKPC-3, qnrA1, blaTEM-1, blaSHV-11 genes by Etest method.
Assay [3] concerns Klebsiella pneumoniae. In words: Antibacterial activity against Klebsiella pneumoniae isolate VA367 with blaKPC-3, qnrB19, blaTEM-1, blaSHV-11, blaSHV-12, aac(6')-1b genes by Etest method.
Assay [4] concerns Escherichia coli. In words: Antibacterial activity against Escherichia coli J53 transconjugated with Klebsiella pneumoniae isolate VA375 containing qnrA1, blaTEM-1, blaSHV-11genes by Etest method. The method in brief:
(§1)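 Test strains were E. coli J53 (rifampin-resistant recipient) transconjugants obtained by conjugation with the K. pneumoniae donor isolate. After overnight incubation, the donor–recipient mixture was plated on MacConkey agar containing ceftazidime (10 mg/liter) plus rifampin (100 mg/liter) to select transconjugants. Etest conditions are not described.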

The test system of assay [5] is Escherichia coli. The assay is described as follows: Antibacterial activity against Escherichia coli J53 transconjugated with Klebsiella pneumoniae isolate VA367 containing blaKPC-3, qnrB19, blaTEM-1, blaSHV-11, aac(6')-1b genes by Etest method. The method in brief:
as §1

Assay [6] relates to Klebsiella pneumoniae. The assay is described as follows: Antibacterial activity against Klebsiella pneumoniae isolate VA375 with blaKPC-3, qnrA1, blaTEM-1, blaSHV-11 genes by CLSI method.
Assay [7] has as its system Klebsiella pneumoniae. The assay is described as follows: Antibacterial activity against Klebsiella pneumoniae isolate VA367 with blaKPC-3, qnrB19, blaTEM-1, blaSHV-11, blaSHV-12, aac(6')-1b genes by CLSI method.
Assay [8] concerns Escherichia coli. In words: Antibacterial activity against Escherichia coli J53 transconjugated with Klebsiella pneumoniae isolate VA367 containing blaKPC-3, qnrB19, blaTEM-1, blaSHV-11, aac(6')-1b genes by CLSI method.
The subject of assay [9] is Escherichia coli. The assay is described as follows: Antibacterial activity against Escherichia coli J53 by CLSI method.
In assay [10] the test system is Escherichia coli. In words: Antibacterial activity against Escherichia coli J53 transconjugated with Klebsiella pneumoniae isolate VA375 containing qnrA1, blaTEM-1, blaSHV-11genes by CLSI method.

What is called MIC is the lowest concentration that inhibits growth of the organism. Lower therefore signals a more susceptible organism. As for `C[C@@H](O)[C@H]1C(=O)N2C(C(=O)O)=C(S[C@@H]3CN[C@H](C(=O)Nc4cccc(C(=O)O)c4)C3)[C@H](C)[C@H]12`, the minimum inhibitory concentration (MIC) came to 0.023 µg/mL (≈ 0.0484 µM) in assay [1]; 8 µg/mL (≈ 16.8 µM) in assay [2]; 16 µg/mL (≈ 33.6 µM) in assay [3]; 0.125 µg/mL (≈ 0.263 µM) in assay [4]; 2 µg/mL (≈ 4.21 µM) in assay [5].
In the case of `NCC[C@H](O)C(=O)N[C@@H]1C[C@H](N)[C@@H](O[C@H]2O[C@H](CN)[C@@H](O)[C@H](O)[C@H]2O)[C@H](O)[C@H]1O[C@H]1O[C@H](CO)[C@@H](O)[C@H](N)[C@H]1O` [AMIKACIN], the MIC is no more than 2 µg/mL in [6]; no less than 64 µg/mL in assay [7]; 16 µg/mL (≈ 27.3 µM) in [8]; no more than 2 µg/mL in [9]; no more than 2 µg/mL in [10].
In the case of `CC(C)(O/N=C(\C(=O)N[C@@H]1C(=O)N2C(C(=O)[O-])=C(C[n+]3ccccc3)CS[C@H]12)c1csc(N)n1)C(=O)O` [CEFTAZIDIME], the MIC in assay [6] was no less than 64 µg/mL; in assay [7] it was no less than 64 µg/mL; in [8], 32 µg/mL (≈ 58.5 µM); in assay [9], no more than 1 µg/mL; in assay [10], no less than 64 µg/mL.
For `CO/N=C(\C(=O)N[C@@H]1C(=O)N2C(C(=O)O)=C(CSc3nc(=O)c(O)nn3C)CS[C@H]12)c1csc(N)n1` [CEFTRIAXONE], the MIC in assay [6] was 32 µg/mL (≈ 57.7 µM); in assay [7], no less than 64 µg/mL; in assay [8] it was 8 µg/mL (≈ 14.4 µM); in [9] it was no more than 1 µg/mL; in assay [10], 8 µg/mL (≈ 14.4 µM).
With `CO/N=C(\C(=O)N[C@@H]1C(=O)N2C(C(=O)O)=C(COC(N)=O)CS[C@H]12)c1ccco1` [CEFUROXIME], the MIC in [6] is no less than 64 µg/mL; in assay [7], no less than 64 µg/mL; in assay [8], no less than 64 µg/mL; in assay [9], 16 µg/mL (≈ 37.7 µM); in assay [10] it was no less than 64 µg/mL.
Turning to `O=C(O)c1cn(C2CC2)c2cc(N3CCNCC3)c(F)cc2c1=O` [CIPROFLOXACIN], the MIC was 0.75 µg/mL (≈ 2.26 µM) in assay [2] and no less than 32 µg/mL in [3].
Take `C[C@@H](O)[C@H]1C(=O)N2C(C(=O)O)=C(SCCNC=N)C[C@H]12` [IMIPENEM ANHYDROUS]: the MIC is 8 µg/mL (≈ 26.7 µM) in assay [2]; 2 µg/mL (≈ 6.68 µM) in [6]; 2 µg/mL (≈ 6.68 µM) in assay [7]; 4 µg/mL (≈ 13.4 µM) in [8]; 16 µg/mL (≈ 53.4 µM) in [3]; no more than 1 µg/mL in assay [9]. The values for the MIC in [4], in assay [5] and in [10] were 0.38 µg/mL (≈ 1.27 µM), 4 µg/mL (≈ 13.4 µM) and no more than 1 µg/mL, respectively.
`C[C@H]1COc2c(N3CCN(C)CC3)c(F)cc3c(=O)c(C(=O)O)cn1c23.C[C@H]1COc2c(N3CCN(C)CC3)c(F)cc3c(=O)c(C(=O)O)cn1c23.O` [LEVOFLOXACIN]: the MIC in [1] was 0.25 µg/mL; in assay [2] it was 0.75 µg/mL; in assay [7], no less than 8 µg/mL; in assay [3], no less than 32 µg/mL; in assay [9], no more than 0.25 µg/mL; in [4], 1.5 µg/mL. In assay [5], this compound showed an MIC of 0.75 µg/mL.
For `C[C@@H](O)[C@H]1C(=O)N2C(C(=O)O)=C(S[C@@H]3CN[C@H](C(=O)N(C)C)C3)[C@H](C)[C@H]12` [MEROPENEM], the minimal inhibitory concentration (MIC) in assay [1] amounted to 0.047 µg/mL (≈ 0.123 µM); in assay [2], 4 µg/mL (≈ 10.4 µM); in assay [6], 1 µg/mL (≈ 2.61 µM); in [7], 2 µg/mL (≈ 5.22 µM); in assay [8], 1 µg/mL (≈ 2.61 µM); in assay [3] it was 8 µg/mL (≈ 20.9 µM). The MIC in assay [9] is no more than 0.25 µg/mL; in assay [4], 0.38 µg/mL (≈ 0.991 µM); in [5], 4 µg/mL (≈ 10.4 µM); in assay [10], no more than 0.25 µg/mL.
For `O=C1CN(/N=C/c2ccc([N+](=O)[O-])o2)C(=O)N1` [NITROFURANTOIN], the MIC is 64 µg/mL (≈ 269 µM) in [6]; no less than 512 µg/mL in assay [7]; no more than 16 µg/mL in assay [8]; no more than 16 µg/mL in assay [9]; no more than 16 µg/mL in assay [10].
With `CCN1CCN(C(=O)N[C@@H](C(=O)N[C@@H]2C(=O)N3[C@@H]2SC(C)(C)[C@@H]3C(=O)O)c2ccccc2)C(=O)C1=O` [PIPERACILLIN], the MIC in assay [6] is no less than 128 µg/mL; in [7], no less than 128 µg/mL; in assay [8], no less than 128 µg/mL; in assay [9], no more than 4 µg/mL; in assay [10] it was no less than 128 µg/mL.
For the compound `CN(C)c1cc(NC(=O)CNC(C)(C)C)c(O)c2c1C[C@H]1C[C@H]3[C@H](N(C)C)C(O)=C(C(N)=O)C(=O)[C@@]3(O)C(O)=C1C2=O` [TIGECYCLINE], the MIC in [1] is 0.5 µg/mL (≈ 0.854 µM); in [2], 1.5 µg/mL (≈ 2.56 µM); in assay [4], 0.5 µg/mL (≈ 0.854 µM); in assay [5], 0.5 µg/mL (≈ 0.854 µM).
On to `NC[C@H]1O[C@H](O[C@H]2[C@H](O)[C@@H](O[C@H]3O[C@H](CO)[C@@H](O)[C@H](N)[C@H]3O)[C@H](N)C[C@@H]2N)[C@H](N)C[C@@H]1O` [TOBRAMYCIN], for which the minimum inhibitory concentration (MIC) is no less than 16 µg/mL in assay [6]; no less than 16 µg/mL in assay [7]; no less than 16 µg/mL in assay [8]; no more than 1 µg/mL in assay [9]; 4 µg/mL (≈ 8.56 µM) in assay [10].
With COLISTIN, the MIC in assay [1] stood at 0.38 µg/mL; in [2] it was 1 µg/mL; in assay [4], 0.38 µg/mL; in assay [5] it was 0.38 µg/mL.
Take GENTAMICIN: the MIC in assay [6] is greater than 16 µg/mL; in assay [7], 4 µg/mL; in assay [8] it was less than 1 µg/mL; in [9] it was less than 1 µg/mL; in assay [10], 4 µg/mL.
